Runt-CBFb FRET = inhibitors of RUNX1 Runt–CBFb binding, primary screen, biochemical, FRET, Cerulean-Runt, Venus-CBFb, uHTS; Runt-related transcription factor 1 (Homo sapiens) + Core-binding factor subunit beta …; Cerulean-Runt/Venus-CBFb FRET ratio 530/480, 1 h; inhibition, % at 20 µM; hit rate 0.46% among 220,000; AID 1496, 2009;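 active = inhibition over about 50% at 20 µM in the single-dose screen, limit read from the data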;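 also: 0% = DMSO wells and 100% = excess unlabeled CBFb competitor control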
Target sequence (Q01196 whole entry, looked up): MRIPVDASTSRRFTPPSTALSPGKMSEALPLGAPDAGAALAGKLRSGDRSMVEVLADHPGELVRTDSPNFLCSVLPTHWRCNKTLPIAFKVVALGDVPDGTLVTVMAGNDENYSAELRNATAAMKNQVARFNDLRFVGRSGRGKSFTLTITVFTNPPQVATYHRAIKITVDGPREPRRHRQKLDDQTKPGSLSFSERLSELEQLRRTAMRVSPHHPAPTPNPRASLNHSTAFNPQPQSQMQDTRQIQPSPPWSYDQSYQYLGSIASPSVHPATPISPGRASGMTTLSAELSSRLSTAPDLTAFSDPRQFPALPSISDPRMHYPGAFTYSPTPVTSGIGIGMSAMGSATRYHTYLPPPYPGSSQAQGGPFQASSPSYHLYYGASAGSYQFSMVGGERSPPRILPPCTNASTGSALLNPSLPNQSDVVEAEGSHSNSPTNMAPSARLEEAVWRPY
Target sequence (Q13951 whole entry, looked up): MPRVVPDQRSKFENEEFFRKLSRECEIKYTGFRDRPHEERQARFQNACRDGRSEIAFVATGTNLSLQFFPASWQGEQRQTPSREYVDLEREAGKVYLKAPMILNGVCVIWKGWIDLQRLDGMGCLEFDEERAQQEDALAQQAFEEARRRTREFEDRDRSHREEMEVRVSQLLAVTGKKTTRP
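Schedule: protein complex preformed 1 h, compound exposure 1 h, room temperature, dark; test system: Cerulean-labeled Runt domain protein; amount: 100 nM per protein; buffer or medium: Tris 50 mM pH 7.5, KCl, K2SO4, 0.01% BSA; read-out: loss of energy transfer signal; detection: FRET fluorescence; controls: 5 µM unlabeled CBFb as full-inhibition high control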
Wee1 degr inh = Wee1 degradation inhibitors, primary screen, cell-based, HeLa, Wee1K328M-luciferase, luminescence; HeLa Luc-Wee1K328M stability; 100% = proteasome inhibitor MG132 effect; reporter increase, % at 5 µM; Wee1-like protein kinase (Homo sapiens), P30291; hit rate 1.2% among 220,000; AID 1321, 2008;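 active = activation above the mean of all tested compounds plus 3 SD, set per screening run, cut at about 8.8% in these data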;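 also: cells exposed to compound for 20 h before luminescence read; 0% = DMSO alone and 100% = MG132 at 30 µM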
RanGTP-Imp inh = inhibitors of RanGTP-importin-beta interaction, primary screen, biochemical, FRET, CFP-Ran, YFP-importin-beta, homogeneous | Ran GTPase (GTP-bound) - importin-beta complex | cell-free CFP-Ran/YFP-importin-beta FRET ratio | inhibition, % (concentration not given with the values) | hit rate 1.1% among 300,000 | AID 2216, 2009;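 active = more than half of the replicate wells show a fall in the fluorescence ratio signal beyond about 16%, limit read from the data, passing the limit was not always enough; inconclusive = exactly half of the replicate wells pass the set limit; inactive = fewer than half of replicates pass the limit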;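 also: 0% = DMSO wells and 100% = Ran loaded with GDP instead of GTP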
PHOSPHO1 inh = PubChem AID 1565 | Phosphoethanolamine/phosphocholine phosphatase (Homo sapiens), Q8TCT1 | recombinant PHOSPHO1, absorbance phosphatase assay | inhibition, % at 13.3 µM | hit rate 1.1% among 290,000; in the data active = inhibition above about 60%
Runt-SMMHC FRET = inhibitors of RUNX1 Runt–CBFb-SMMHC binding, primary screen, biochemical, FRET, Cerulean-Runt, Venus-CBFb-SMMHC, uHTS; inhibition, % at 20 µM; hit rate 0.74% among 220,000; AID 1434, 2008; Cerulean-Runt/Venus-CBFb-SMMHC FRET ratio 530/480, 1 h; Runt-related transcription factor 1 (Homo sapiens) + Core-binding factor subunit beta …;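 active = mean inhibition across duplicate retests at 20 µM reaching about 50%, limit read from the data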;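 also: 0% = DMSO wells and 100% = wells with excess untagged CBFb-SMMHC; inhibitors lower the FRET ratio by blocking Runt binding to CBFb-SMMHC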
HMGR II inh = inhibitors of E. faecalis class II HMGR, primary screen, biochemical, Enterococcus faecalis. HMG-CoA reductase (Enterococcus faecalis, mvaE). purified E. faecalis HMGR, NADPH absorbance 340 nm kinetic. inhibition, % at 10 µM. hit rate 0.41% among 190,000. AID 1066, 2008;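 active = inhibition above a set limit, the median over all tested compounds plus 3 SD, cut at about 9.5% in these data; inconclusive = no clear call, values can overlap the other calls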;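 also: enzyme runs in reverse so mevalonate oxidation gives rising NADPH absorbance; 0% = complete reaction with DMSO and 100% = background rate lacking mevalonate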
* hit, by the source's call; ? = inconclusive; / = no result shown. Compounds with a hit are over-represented: about 3.4% of the library has one in this group of screens.

SMILES | Runt-CBFb FRET | Wee1 degr inh | RanGTP-Imp inh | PHOSPHO1 inh | Runt-SMMHC FRET | HMGR II inh
Cc1ccc(CSc2nc3ccccc3cc2C=O)cc1 | -1.6 | 10.3* | 4.2 | 41.9 | 0.1 | -1.6
O=C(Cc1ccsc1)N1CCc2c([nH]c3ccccc23)C1c1ccccn1 (stereo unspecified) | 2.4 | 5.4 | 28.7* | 5.5 | 2.5 | 0.2
CC(c1ccccc1)C1C(C#N)=C(N)SC(N)=C1C#N (stereo unspecified) | 1.8 | 0.1 | -1.2 | 19.4 | -3.0 | 0.9
CC1CCCCC1NC(=O)CCn1c(=O)sc2ccccc21 (stereo unspecified) | / | / | -2.8 | 4.7 | / | /
COc1ccc(CC(=O)Nc2c(C(=O)N3CCN(c4ncccn4)CC3)oc3ccccc23)cc1 | / | / | 5.5 | 45.3 | / | /
Cc1ccc(/C=N/NC(=O)CNC(=O)COc2ccccc2)cc1 | 1.8 | -2.0 | -1.4 | 3.5 | -0.1 | -3.9
C=CCSc1nnc2c(n1)OC(c1cccnc1)Nc1ccccc1-2 (stereo unspecified) | 2.5 | 0.9 | 1.9 | 82.1* | -3.2 | 2.9
CC1=CC(c2ccc(Cl)cc2)n2nc(NS(=O)(=O)c3ccc(C)cc3)nc2N1 (stereo unspecified) | 35.7 | -1.3 | ? | 0.3 | / | -3.9
Cc1cccc(NCc2n[nH]c(=S)n2-c2ccccc2)c1 | / | -4.0 | 2.8 | 94.2* | / | 2.6
Cc1ccc(C)c(NNC(N)=S)c1 | 11.4 | -1.8 | 3.5 | 37.3 | -1.7 | -3.7
O=C(CN1N=C(c2ccccc2)CCC1=O)NCc1ccccc1 | -2.9 | 1.8 | 3.7 | -17.2 | -0.1 | 0.0
CC(=O)N1N=C(c2ccncc2)OC12CCCCC2 | -3.1 | -0.9 | -0.4 | 62.3* | -2.6 | -3.5
Cc1ccsc1C(=O)N1CCCC(N2CCN(c3cccc(Cl)c3)CC2)C1 (stereo unspecified) | / | / | 2.8 | 42.6 | / | /
c1coc(Cn2c(SCc3nc4ccccc4[nH]3)nnc2-c2cccs2)c1 | 43.7 | 0.6 | 3.3 | 91.7* | 22.4 | 0.4
COC(=O)[C@H](Cc1ccccc1)NC(=O)N(C)Cc1ccccc1 | -0.5 | -0.6 | -1.9 | 41.5 | 1.0 | /
O=C1CCc2cc(S(=O)(=O)NCCC(=O)NC3CCCCC3)ccc2N1 | / | / | ? | 34.4 | / | /
Cc1ccc(Cn2c(SCC(=O)N/N=C/c3ccc(C)o3)nc3ccccc32)cc1 | 11.4 | 1.4 | -3.8 | 90.6* | 18.2 | 2.5
COc1ccc(N2CCN(c3nc4cc(C)ccc4cc3C=O)CC2)cc1 | / | / | -1.7 | 15.1 | / | /
Cc1cccc(NNC(N)=S)c1C | 6.4 | -2.0 | 1.7 | 5.1 | 2.0 | 10.2*
Cc1cc(C)n2cc(CSc3nnc(SCc4cn5c(C)cc(C)nc5n4)s3)nc2n1 | -0.4 | -0.5 | / | 19.1 | 0.1 | -2.1
COc1ccc(NC(=O)c2oc3ccccc3c2NC(=O)C2CC2)cc1 | 0.8 | -1.0 | 3.4 | 5.5 | -10.0 | 10.8*
Cc1ccc(NC(=O)CCc2nc3ccccc3c(=O)[nH]2)cc1S(=O)(=O)N1CCOCC1 | / | / | -1.7 | / | / | /
Cc1cccc(C(=O)NC(=S)NNC(=O)c2cccs2)c1 | 18.0 | 2.7 | 3.0 | 88.2* | 9.2 | -1.9
Cc1cc(NCCCO)n2c(nc3ccccc32)c1C#N | 10.5 | 4.8 | 55.7* | 9.5 | 38.9 | -1.3
N#Cc1cnc(NOCc2ccc(Cl)cc2)nc1 | -1.0 | -2.1 | -0.6 | 44.0 | 1.6 | 9.6*
SMILES | Runt-CBFb FRET | Wee1 degr inh | RanGTP-Imp inh | PHOSPHO1 inh | Runt-SMMHC FRET | HMGR II inh
COc1ccc(OCC(=O)Nc2ccc3c(c2)nc(CCN2CCOCC2)n3C)cc1 | -1.9 | 9.1* | -1.3 | 8.7 | 3.3 | -0.7
CN(C)C=Nc1ccc2nc3c(cc2c1)[nH]c1ccccc13 | / | / | 11.2 | 28.0 | / | /
CCOc1ccc(NC(=O)CCC(=O)NNC(=O)c2ccccc2Cl)cc1 | / | / | / | 21.8 | / | /
O=C(O)CC12CC3CC(C1)CC(n1ncc(NCc4ccccc4Cl)c(Cl)c1=O)(C3)C2 | 3.0 | 0.1 | -5.1 | 20.0 | -2.8 | /
CCOc1ccc(NC(=O)C2CCCN(c3c(CC)c(C)nc4ncnn34)C2)cc1 (stereo unspecified) | / | / | 1.8 | 43.3 | / | /
Cc1c(C(=O)Nc2ccccc2)csc1-c1ccccc1 | -3.7 | 1.3 | -2.2 | 4.7 | -3.5 | 1.5
NC(=O)c1c(N)sc2c1CCCCC2 | 21.3 | 2.8 | 3.5 | 97.1* | 21.3 | -2.1
O=C(Oc1ccc(=O)n(-c2ccccc2)n1)c1ccc(Cl)cc1 | -0.9 | 2.0 | 4.2 | 24.4 | -6.8 | 0.3
COCCCNC(=O)CNC(=S)N(Cc1ccc(F)cc1)C1CCCCC1 | -0.2 | 10.3* | -1.9 | 20.9 | 0.6 | -0.2
COc1cc(/C=C(/C#N)c2nc3ccccc3[nH]2)ccc1OC(=O)c1ccco1 | 4.7 | 1.6 | 28.3* | -21.9 | 9.9 | 2.6
N=c1c(C(=O)NCCN2CCOCC2)cc2c(=O)n3ccccc3nc2n1CCCN1CCOCC1 | / | / | 144.7* | 27.0 | / | /
O=c1oc2cc(O)ccc2cc1-c1nc2c(s1)CCc1ccccc1-2 | 4.2 | 1.6 | / | 13.7 | 82.6* | -5.0
O=C(Nc1cccc(NC(=O)c2ccc(Cl)cc2Cl)c1)c1cccnc1 | / | / | -1.9 | 40.3 | / | /
Cc1nnc2sc(-c3cccc(F)c3)nn2c1=O | / | / | 0.0 | 38.1 | / | /
Nc1cc(=O)[nH]c(SCC(=O)Nc2ccc3c(c2)CCC3)n1 | 1.9 | 9.6* | -0.2 | 32.5 | 4.0 | 1.6
CSCSC1=C(C#N)C(c2ccccc2Cl)C(C(C)=O)=C(C)N1 (stereo unspecified) | 4.8 | 2.1 | 5.4 | 93.2* | 8.9 | -0.3
COCC(C)NC(=O)c1cc2c(ccc3ccccc32)oc1=O (stereo unspecified) | / | / | 29.4* | / | / | /
Cc1ccc(SCC(=O)NCC(C)C)cc1 | 0.3 | 1.9 | 0.7 | -30.5 | -2.9 | -1.4
O=c1cc(N2CCN(Cc3ccccc3)CC2)[nH]c(=O)n1Cc1ccc(F)cc1 | 1.6 | 3.0 | 41.5* | 3.4 | -1.3 | -0.8
Cc1cccc(Cn2c(=O)n(Cc3ccco3)c(=O)c3ccccc32)c1 | 4.4 | 10.2* | -0.8 | -20.7 | 3.2 | -1.0
